The source made the active and inactive calls. No cut-off for these calls is given here.
Key:
[1] = molecular target: Serine/threonine-protein kinase Chk1 (Homo sapiens) (UniProt O14757); assay: Inhibition of recombinant human N-terminal GST-tagged CHK1 (1 to 476 residues) expressed in baculovirus infected Sf21 cells assessed as remaining activity at 1 uM using CHKtide as substrate incubated for 30 mins in presence of [gamma-33P]ATP by filter binding method relative to control
Summary of the method: (§1)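 Screened at the International Centre for Protein Kinase Profiling against a 140-kinase panel, with inhibitor at 0.1 or 1 μM; activity expressed as percentage of DMSO control reactions, mean of triplicate reactions.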

[2] = molecular target: Serine/threonine-protein kinase PLK1 (Homo sapiens) (UniProt P53350); assay: Inhibition of recombinant human N-terminal His6-tagged PLK1 (1 to 603 residues) expressed in baculovirus infected Sf21 cells assessed as remaining activity at 1 uM using ISDELMDATFADQEAKKK as substrate incubated for 30 mins in presence of [gamma-33P]ATP by filter binding method relative to control; summary of the method: as §1
Chain of Serine/threonine-protein kinase PLK1 (Homo sapiens) (P53350 whole entry, the tested form may be a part): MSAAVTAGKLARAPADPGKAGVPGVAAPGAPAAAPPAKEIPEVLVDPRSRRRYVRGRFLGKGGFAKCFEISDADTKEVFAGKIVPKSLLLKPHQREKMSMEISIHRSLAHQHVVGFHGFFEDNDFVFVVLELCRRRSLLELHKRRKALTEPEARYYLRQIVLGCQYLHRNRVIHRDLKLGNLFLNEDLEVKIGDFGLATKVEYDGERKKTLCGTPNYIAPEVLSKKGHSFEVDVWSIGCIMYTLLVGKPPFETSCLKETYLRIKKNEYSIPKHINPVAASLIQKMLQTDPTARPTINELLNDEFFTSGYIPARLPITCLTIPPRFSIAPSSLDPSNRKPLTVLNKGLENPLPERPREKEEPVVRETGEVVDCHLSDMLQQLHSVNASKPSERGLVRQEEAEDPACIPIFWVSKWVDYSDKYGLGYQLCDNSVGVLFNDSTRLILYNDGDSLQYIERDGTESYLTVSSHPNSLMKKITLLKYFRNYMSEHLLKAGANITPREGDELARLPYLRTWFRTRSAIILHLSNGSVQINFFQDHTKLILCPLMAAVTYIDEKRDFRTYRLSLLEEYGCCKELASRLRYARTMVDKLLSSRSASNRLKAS

[3] = molecular target: T1, Aurora kinase A (Homo sapiens) (UniProt O14965); assay: Inhibition of recombinant human N-terminal […] Aurora A (2 to 403 residues) expressed in Escherichia coli assessed as remaining activity at 1 uM using LRRLSLGLRRLSLGLRRLSLGLRRLSLG as substrate incubated for 30 mins in presence of [gamma-33P]ATP by filter binding method relative to control; summary of the method: as §1
T1 sequence (whole entry): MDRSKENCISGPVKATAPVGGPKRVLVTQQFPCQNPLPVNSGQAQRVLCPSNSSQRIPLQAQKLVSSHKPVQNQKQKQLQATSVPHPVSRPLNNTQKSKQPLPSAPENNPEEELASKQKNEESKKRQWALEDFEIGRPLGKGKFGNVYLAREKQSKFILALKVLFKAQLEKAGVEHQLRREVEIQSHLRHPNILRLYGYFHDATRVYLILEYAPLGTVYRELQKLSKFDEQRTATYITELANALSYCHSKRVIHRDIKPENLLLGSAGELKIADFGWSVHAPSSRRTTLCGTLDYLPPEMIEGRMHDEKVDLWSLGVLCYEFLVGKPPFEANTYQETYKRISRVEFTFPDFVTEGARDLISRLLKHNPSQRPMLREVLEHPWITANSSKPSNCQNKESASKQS

[4] = molecular target: Testis-specific serine/threonine-protein kinase 1 (Homo sapiens) (UniProt Q9BXA7); assay: Inhibition of recombinant human N-terminal GST-tagged TSSK1 (1 to 367 residues) expressed in Escherichia coli assessed as remaining activity at 1 uM using KKKVSRSGLYRSPSMPENLNRPR as substrate incubated for 30 mins in presence of [gamma-33P]ATP by filter binding method relative to control; summary of the method: as §1
Chain of Testis-specific serine/threonine-protein kinase 1 (Homo sapiens) (Q9BXA7 whole entry, the tested form may be a part): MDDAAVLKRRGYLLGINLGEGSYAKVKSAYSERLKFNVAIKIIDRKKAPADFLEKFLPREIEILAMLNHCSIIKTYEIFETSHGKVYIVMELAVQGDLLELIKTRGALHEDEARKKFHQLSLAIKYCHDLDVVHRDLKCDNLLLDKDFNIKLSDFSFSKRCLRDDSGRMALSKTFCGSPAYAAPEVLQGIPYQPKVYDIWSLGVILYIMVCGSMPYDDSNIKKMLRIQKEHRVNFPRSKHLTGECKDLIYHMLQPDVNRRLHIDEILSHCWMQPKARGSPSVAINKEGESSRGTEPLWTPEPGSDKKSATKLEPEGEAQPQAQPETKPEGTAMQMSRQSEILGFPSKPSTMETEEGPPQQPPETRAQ

[5] = molecular target: Ephrin type-B receptor 4 (Homo sapiens) (UniProt P54760); assay: Inhibition of recombinant human N-terminal His6-tagged EPHB4 (561 to 987 residues) expressed in baculovirus infected Sf21 cells assessed as remaining activity at 1 uM using Poly (Glu,Tyr) as substrate incubated for 30 mins in presence of [gamma-33P]ATP by filter binding method relative to control
Chain of Ephrin type-B receptor 4 (Homo sapiens) (P54760 whole entry, the tested form may be a part): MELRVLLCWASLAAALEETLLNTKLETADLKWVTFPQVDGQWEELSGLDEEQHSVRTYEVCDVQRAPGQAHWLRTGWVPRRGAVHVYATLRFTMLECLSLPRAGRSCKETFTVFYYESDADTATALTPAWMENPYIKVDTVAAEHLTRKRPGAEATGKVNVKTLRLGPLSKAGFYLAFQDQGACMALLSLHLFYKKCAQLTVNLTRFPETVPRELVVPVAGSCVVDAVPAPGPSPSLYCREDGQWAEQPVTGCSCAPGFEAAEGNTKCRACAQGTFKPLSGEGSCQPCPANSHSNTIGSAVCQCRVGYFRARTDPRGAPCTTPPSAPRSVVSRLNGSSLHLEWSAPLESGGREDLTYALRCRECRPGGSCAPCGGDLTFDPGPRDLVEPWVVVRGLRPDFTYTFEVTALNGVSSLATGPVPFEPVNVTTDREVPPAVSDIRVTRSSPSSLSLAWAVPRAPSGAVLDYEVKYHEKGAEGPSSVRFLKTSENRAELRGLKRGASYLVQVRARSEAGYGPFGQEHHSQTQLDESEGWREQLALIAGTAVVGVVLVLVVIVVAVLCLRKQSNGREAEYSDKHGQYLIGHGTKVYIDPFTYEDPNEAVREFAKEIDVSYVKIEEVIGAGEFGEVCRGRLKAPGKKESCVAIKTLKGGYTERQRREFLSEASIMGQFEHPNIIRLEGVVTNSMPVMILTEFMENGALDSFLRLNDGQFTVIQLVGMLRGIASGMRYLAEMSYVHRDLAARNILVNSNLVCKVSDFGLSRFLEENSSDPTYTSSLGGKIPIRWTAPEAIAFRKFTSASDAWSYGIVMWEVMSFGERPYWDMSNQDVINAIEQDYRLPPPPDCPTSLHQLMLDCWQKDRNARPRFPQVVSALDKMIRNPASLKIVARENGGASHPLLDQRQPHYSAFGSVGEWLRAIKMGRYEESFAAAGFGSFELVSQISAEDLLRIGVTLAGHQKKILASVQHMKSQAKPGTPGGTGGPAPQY
Summary of the method: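 Run within a 140-kinase specificity panel at the International Centre for Protein Kinase Profiling. Compounds were dissolved in DMSO and tested in vitro at 0.1 or 1 μM. Activity is expressed as percentage of kinase activity in DMSO control reactions, as the mean ± S.D. of triplicate reactions.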

[6] = molecular target: Platelet-derived growth factor receptor alpha (Homo sapiens) (UniProt P16234); assay: Inhibition of recombinant human PDGFRalpha (551 to 10589 residues) expressed in baculovirus infected Sf21 cells assessed as remaining activity at 1 uM using KKKKEEIYFFFG as substrate incubated for 30 mins in presence of [gamma-33P]ATP by filter binding method relative to control; summary of the method: as §1
Chain of Platelet-derived growth factor receptor alpha (Homo sapiens) (P16234 whole entry, the tested form may be a part): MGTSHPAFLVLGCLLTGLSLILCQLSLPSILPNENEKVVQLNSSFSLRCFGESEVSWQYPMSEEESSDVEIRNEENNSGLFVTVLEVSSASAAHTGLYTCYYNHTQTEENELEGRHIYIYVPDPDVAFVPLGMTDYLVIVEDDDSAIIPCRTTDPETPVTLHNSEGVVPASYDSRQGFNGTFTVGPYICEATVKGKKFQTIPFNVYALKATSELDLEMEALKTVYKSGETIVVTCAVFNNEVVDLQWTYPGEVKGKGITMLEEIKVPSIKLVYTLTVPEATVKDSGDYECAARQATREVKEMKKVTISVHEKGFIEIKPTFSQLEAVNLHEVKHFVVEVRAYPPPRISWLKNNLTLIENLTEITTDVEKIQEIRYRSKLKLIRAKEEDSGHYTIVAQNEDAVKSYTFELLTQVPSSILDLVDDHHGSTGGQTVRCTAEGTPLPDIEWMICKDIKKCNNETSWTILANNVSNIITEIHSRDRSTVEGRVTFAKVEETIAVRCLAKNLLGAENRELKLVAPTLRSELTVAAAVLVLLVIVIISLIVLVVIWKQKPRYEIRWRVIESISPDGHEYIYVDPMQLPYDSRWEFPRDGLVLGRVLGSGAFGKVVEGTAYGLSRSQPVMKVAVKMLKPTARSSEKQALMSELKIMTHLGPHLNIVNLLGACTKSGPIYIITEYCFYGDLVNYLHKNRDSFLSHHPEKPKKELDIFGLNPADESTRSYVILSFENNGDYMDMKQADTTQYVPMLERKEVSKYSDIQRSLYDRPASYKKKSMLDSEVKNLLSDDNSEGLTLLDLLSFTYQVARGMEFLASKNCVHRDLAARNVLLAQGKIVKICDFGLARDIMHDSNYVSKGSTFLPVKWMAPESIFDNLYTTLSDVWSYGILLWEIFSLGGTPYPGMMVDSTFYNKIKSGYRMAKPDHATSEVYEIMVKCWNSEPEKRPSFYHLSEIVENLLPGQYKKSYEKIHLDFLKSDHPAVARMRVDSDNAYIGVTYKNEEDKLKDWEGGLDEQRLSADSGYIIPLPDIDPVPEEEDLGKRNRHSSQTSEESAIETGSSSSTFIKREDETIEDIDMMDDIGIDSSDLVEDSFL

[7] = test system: MEF; assay: Inhibition of cell migration in NUAK1+/+ MEF cells at 10 uM pre incubated for 1 hr followed by overnight incubation and measured after 15 to 20 hrs by microscopic based wound healing assay; type: functional; settings: Mus musculus
Summary of the method: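 Wound healing: equal MEF numbers loaded into both chambers of inserts with a 500 μm gap, inhibitor (10 μM) added 1 h before; after overnight at 37 °C, 5% CO2 insert removed and gap closure filmed by time-lapse microscopy every 2 min over 15–20 h; triplicate.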

[8] = test system: U2OS; assay: Antiproliferative activity against human U2OS cells assessed as reduction in cell viability at 10 uM after 5 days by CellTiter 96 non-radioactive cell proliferation assay; type: functional, cell-based; settings: time 5.0 day
Summary of the method: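 Colorimetric CellTiter 96 AQueous proliferation assay in 96-well format; 2000 cells/well seeded for U2OS, 3000 cells/well for MEFs; grown 5 days with or without 10 μM inhibitor; run in triplicate. Inhibitors dissolved in DMSO, final DMSO in medium ≤1%. MEFs cultured in DMEM/10% FBS, glutamine, non-essential amino acids, sodium pyruvate.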

[9] = molecular target: T2, NUAK family SNF1-like kinase 1 (Homo sapiens) (UniProt O60285); assay: Inhibition of NUAK1 in human U2OS cells assessed as reduction in MYPT1 phosphorylation at Ser445 residues at 10 uM after 16 hrs by immunoblot analysis; type: cell-based
T2 sequence (whole entry): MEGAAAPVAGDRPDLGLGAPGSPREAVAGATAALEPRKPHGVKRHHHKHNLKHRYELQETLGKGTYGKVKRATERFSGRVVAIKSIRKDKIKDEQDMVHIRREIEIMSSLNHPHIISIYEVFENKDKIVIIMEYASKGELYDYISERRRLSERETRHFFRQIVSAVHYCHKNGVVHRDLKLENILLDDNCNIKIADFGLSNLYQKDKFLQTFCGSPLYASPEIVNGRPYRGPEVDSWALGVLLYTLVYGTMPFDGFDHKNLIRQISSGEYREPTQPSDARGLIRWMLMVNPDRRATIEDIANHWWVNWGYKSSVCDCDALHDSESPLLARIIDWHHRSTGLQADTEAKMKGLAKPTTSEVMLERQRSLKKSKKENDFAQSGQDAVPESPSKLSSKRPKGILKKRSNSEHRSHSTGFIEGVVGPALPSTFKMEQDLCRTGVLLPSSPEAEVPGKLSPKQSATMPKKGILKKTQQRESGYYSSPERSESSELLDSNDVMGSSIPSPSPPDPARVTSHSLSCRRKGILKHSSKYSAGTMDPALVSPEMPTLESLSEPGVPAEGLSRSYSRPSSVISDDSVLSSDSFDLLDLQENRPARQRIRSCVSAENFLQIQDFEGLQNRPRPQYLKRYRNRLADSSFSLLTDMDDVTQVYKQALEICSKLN
Summary of the method: (§2)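 U2OS cells or NUAK1+/+ MEFs treated with or without 10 μM inhibitor for 16 h, then 20 min in EDTA-PBS dissociation buffer with 10 μM inhibitor or DMSO; detached by tapping and 70 g 3 min spin, lysed immediately and immunoblotted for MYPT1 p-Ser445; three separate experiments.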

[10] = test system: MEF; assay: Inhibition of NUAK1 in NUAK1+/+ MEF cells assessed as reduction in MYPT1 phosphorylation at Ser445 residues at 10 uM after 16 hrs by immunoblot analysis; type: cell-based; settings: Mus musculus; summary of the method: as §2

Chain of Serine/threonine-protein kinase Chk1 (Homo sapiens) (O14757 whole entry, the tested form may be a part): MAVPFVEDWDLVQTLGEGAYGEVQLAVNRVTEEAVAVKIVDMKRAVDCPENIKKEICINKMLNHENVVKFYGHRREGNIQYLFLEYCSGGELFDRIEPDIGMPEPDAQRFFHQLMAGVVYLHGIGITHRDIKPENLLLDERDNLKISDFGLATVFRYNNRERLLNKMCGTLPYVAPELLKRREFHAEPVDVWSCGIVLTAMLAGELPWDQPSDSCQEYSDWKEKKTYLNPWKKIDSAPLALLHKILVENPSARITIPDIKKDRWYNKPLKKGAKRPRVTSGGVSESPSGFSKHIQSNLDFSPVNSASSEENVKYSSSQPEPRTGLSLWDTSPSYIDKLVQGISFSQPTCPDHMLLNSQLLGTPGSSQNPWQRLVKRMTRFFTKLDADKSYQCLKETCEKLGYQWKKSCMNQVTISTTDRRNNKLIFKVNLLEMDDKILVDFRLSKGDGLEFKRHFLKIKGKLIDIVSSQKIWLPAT

## CCC(=O)Nc1cccc(Oc2nc(Nc3ccc(N4CCN(C)CC4)cc3OC)ncc2Cl)c1
[1]
  Activity: 58%
[2]
  Activity: 84%
[3]
  Activity: 75%
[4]
  Activity: 58%
[5]
  Activity: 83%
[6]
  Activity: 96%
[7]
  inhibition: Active
[8]
  inhibition: Active
[9]
  inhibition: Active
[10]
  inhibition: Active

Source: ChEMBL document CHEMBL5705897, “Characterization of WZ4003 and HTH-01-015 as selective inhibitors of the LKB1-tumour-suppressor-activated NUAK kinases” (Biochem J, 2014)
